The structures appear in SMILES notation.

1 molecule from ChEMBL document CHEMBL1156295, “In vitro and in vivo photocytotoxicity of boron dipyrromethene derivatives for photodynamic therapy” (J Med Chem, 2010) can be followed below.

Test [1] relates to HSC-2. The test can be described thus: Induction of apoptosis in human HSC2 cells irradiated with 4.1 J/cm^2 broad spectrum light assessed as apoptotic cells at 0.5 uM after 16 hrs of irradiation by annexin V-FITC staining. Format: functional. The method, boiled down: (§1)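 HSC-2 cells at 50% confluency in dishes, treated 2 h, then irradiated (4.1 J/cm2 broad spectrum) or kept dark. At intervals, floating and trypsinized cells pooled, washed in cold PBS, resuspended at 1 × 10^6 cells/mL in binding buffer. Stained 15 min in the dark at room temperature with annexin V-FITC and propidium iodide. 1 × 10^4 cells read by flow cytometry (FL1, FL3).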

Test [2] has as its system HSC-2. Put plainly: Induction of apoptosis in human HSC2 cells irradiated with 4.1 J/cm^2 broad spectrum light assessed as apoptotic cells at 0.5 uM after 24 hrs of irradiation by annexin V-FITC staining. Format: functional. The method, boiled down:
as §1

A further test has as its system HL-60. The test can be described thus: Cytotoxicity against human HL60 cells after 24 hrs by MTT assay. The test is classed as functional, cell-based. As to conditions: HL-60, 24 h. An outline of the steps:
(§2)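 HL60 at 15000 cells/well; HSC-2 and HK1 at 3000 cells/well, adhered overnight; phenol-red-free medium with 10% FBS. Compound tested at 0.001–100.0 μM from DMSO stock; controls 0.01% DMSO. After 2 h, irradiated with broad-spectrum light at 6.8 mW/cm2, or dark. After 24 h, MTT 4 h at 37 °C, formazan in DMSO, A570. Three determinations, mean ± SD.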
In general terms: Tetrazolium dyes change colour on reduction, which living cells bring about.

Test [3] concerns HSC-2. The test can be described thus: Phototoxicity against human HSC2 cells irradiated with 4.1 J/cm^2 broad spectrum light treated 2 hrs before irradiation measured after 24 hrs by MTT assay. Conditions: HSC-2, light or radiation study. The test is classed as functional, cell-based. An outline of the steps:
as §2

Test [4] can be described thus: Phototoxicity against human HK1 cells irradiated with 4.1 J/cm^2 broad spectrum light treated 2 hrs before irradiation measured after 24 hrs by MTT assay. The test is classed as functional, cell-based. Conditions: HK-1, light or radiation study. The method, boiled down: as §2
Test [5] can be described thus: Cytotoxicity against human HK1 cells after 24 hrs by MTT assay. Conditions: HK-1, 24 h. The test is classed as functional, cell-based. The method, boiled down:
as §2

Test [6] concerns HSC-2. The test can be described thus: Cell cycle arrest in human HSC2 cells irradiated with 4.1 J/cm^2 broad spectrum light assessed as accumulation at G2/M phase at 0.25 uM after 4 hrs by flow cytometry relative to control. Format: functional. The method, boiled down: (§3)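 HSC-2 cells given compound for 2 h, then irradiated with broad-spectrum light (or kept dark). Floating plus trypsinized adherent cells collected at set times after irradiation. Fixed in 70% ice-cold ethanol overnight at 4 °C, then stained 30 min with 20 μg/mL RNase A and 1 μM SYTOX Green. 1 × 10^4 cells read by flow cytometry (488 nm laser, FL1 530/30).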

The test system of test [7] is HSC-2. Put plainly: Cell cycle arrest in human HSC2 cells irradiated with 4.1 J/cm^2 broad spectrum light assessed as accumulation at G1 phase at 0.25 uM after 2 hrs by flow cytometry relative to control. The test is classed as functional. The method, boiled down:
as §3
For orientation: A flow cytometer gives signals particle by particle.

Test [8] deals with HSC-2. The test can be described thus: Cell cycle arrest in human HSC2 cells irradiated with 4.1 J/cm^2 broad spectrum light assessed as accumulation at G1 phase at 0.25 uM after 8 hrs by flow cytometry relative to control. The test is classed as functional. An outline of the steps:
as §3

Test [9] relates to HSC-2. Put plainly: Cell cycle arrest in human HSC2 cells irradiated with 4.1 J/cm^2 broad spectrum light assessed as accumulation at G1 phase at 0.25 uM after 12 hrs by flow cytometry relative to control. The test is classed as functional. The method, boiled down: as §3
The subject of test [10] is HSC-2. The test can be described thus: Cell cycle arrest in human HSC2 cells irradiated with 4.1 J/cm^2 broad spectrum light assessed as accumulation at sub-G1 phase at 0.25 uM after 2 hrs by flow cytometry relative to control. Format: functional. The method, boiled down:
as §3

Test [11] concerns HSC-2. The test can be described thus: Cell cycle arrest in human HSC2 cells in dark assessed as accumulation at sub-G1 phase at 0.25 uM after 12 hrs by flow cytometry relative to control. The test is classed as functional. The method, boiled down: as §3
The test system of test [12] is HSC-2. Put plainly: Induction of apoptosis in human HSC2 cells irradiated with 4.1 J/cm^2 broad spectrum light assessed as viable cells at 0.5 uM after 4 hrs of irradiation by annexin V-FITC staining. The test is classed as functional. As to conditions: HSC-2, light or radiation study, read-out: Activity. An outline of the steps: as §1
Test [13] has as its system HSC-2. Put plainly: Induction of apoptosis in human HSC2 cells irradiated with 4.1 J/cm^2 broad spectrum light assessed as apoptotic cells at 0.5 uM after 4 hrs of irradiation by annexin V-FITC staining. The test is classed as functional. The method, boiled down:
as §1

Regarding `CC1=C(I)C(C)=[N+]2C1=C(CCC(=O)O)c1c(C)c(I)c(C)n1[B-]2(F)F`, the Activity came to 47.4% with HSC-2 [1]; 89.9% with HSC-2 [2]; 48.4% in the test with HSC-2 [6]; 46.3% in the test with HSC-2 [7]; 30.3% in the test with HSC-2 [8]; 44.1% in the test with HSC-2 [9]. The Activity was 3.7% in the test with HSC-2 [10], 3.8% in the test on HSC-2 [11] and 8.7% in the test with HSC-2 [13]. For the same molecule, the concentration for half-maximal inhibition (IC50) with HL-60 was over 100000 nM; in the test on HSC-2 [3] it was 100 nM; in test [4] it was 570 nM; in test [5], 55800 nM. Also, in the test on HSC-2 [12], the viability at 0.5 µM came out at 91.3%.

For orientation: IC50 means the point on the concentration scale where inhibition reaches its midpoint. Low values mean greater potency in that assay, high ones weaker potency in that assay.
